{"data": "Results from different studies", "ESR2": "Estrogen receptor beta (ESR2, Homo sapiens, UniProt Q92731)", "MAP2K4": "Dual specificity mitogen-activated protein kinase kinase 4 (MAP2K4, Homo sapiens, UniProt P45985)", "note": "Each line is one published result; the experiments were not run side by side."}
{"SMILES": "Nc1ncc(-c2nc(N3CCOCC3)nc(N3CCOCC3)n2)c(C(F)F)n1", "target": "Serine/threonine-protein kinase 38 (STK38, Homo sapiens, UniProt Q15208)", "observed": "binding", "technique": "competition with immobilised ligand", "tested at": "10 µM", "quantity": "remaining binding", "value": "66%"}
{"SMILES": "C[C@H](C(=O)N[C@H]1COc2ccccc2[C@@H]1S(C)(=O)=O)c1ccc(F)cc1", "target": "ESR2", "observed": "enzyme activity", "action": "inhibitor", "tested at": "10 µM", "quantity": "inhibition", "value": "3%"}
{"SMILES": "Cc1nn(C)cc1-c1nc2c(N3CCN(Cc4ccc(Cl)cc4)CC3)c(Cl)cnc2[nH]1", "target": "Serine/threonine-protein kinase LATS2 (LATS2, Homo sapiens, UniProt Q9NRM7)", "observed": "binding", "technique": "competition with immobilised ligand", "tested at": "1 µM", "quantity": "remaining binding", "value": "77%"}
{"SMILES": "C#Cc1n[nH]c2c(-c3cn([C@@H](C)c4ccccn4)c(=O)[nH]c3=O)cc(F)cc12", "target": "Tyrosine-protein kinase JAK2 (JAK2, Homo sapiens, UniProt O60674)", "observed": "enzyme activity", "action": "inhibitor", "tested at": "0.1 µM", "quantity": "inhibition", "value": "-1%"}
{"SMILES": "Cc1ncc(C)n2nc(/C=C/c3nc(N4CCCC4)cc(N4CCOCC4)n3)nc12", "target": "Nitric oxide synthase, inducible (Nos2, Mus musculus, UniProt P29477)", "observed": "enzyme activity", "action": "inhibitor", "tested at": "10 µM", "quantity": "inhibition", "value": "10%"}
{"SMILES": "COc1ncccc1-c1cnn2ccc(N3CCN(C(=O)OC(C)C)CC3)nc12", "target": "MAP2K4", "observed": "binding", "technique": "competition with immobilised ligand", "tested at": "1 µM", "quantity": "remaining binding", "value": "100%"}
{"SMILES": "CCN(CC)CCCC[C@H](NC(=O)[C@H](CC(C)C)NC(=O)[C@H](C)NC(=O)[C@H](Cc1ccccc1)NC(=O)c1ccc(C(C)(C)C)cc1)C(=O)N[C@@H](CO)C(=O)OC", "target": "Histone-lysine N-methyltransferase ASH1L (ASH1L, Homo sapiens, UniProt Q9NR48)", "observed": "thermal stability", "technique": "DSF", "tested at": "25 µM", "quantity": "ΔTm", "value": "-0.39 °C"}
{"SMILES": "Cc1sc2c(c1C)C(c1ccc(Cl)cc1)=N[C@@H](CC(=O)OC(C)(C)C)c1nnc(C)n1-2", "target": "Stimulator of interferon genes protein (STING1, Homo sapiens, UniProt Q86WV6, H232R)", "observed": "thermal stability", "technique": "DSF", "tested at": "100 µM", "quantity": "ΔTm", "value": "-0.92 °C"}
{"SMILES": "c1ccc(C(NCCNC(c2ccccc2)c2ccccc2)c2ccccc2)cc1", "target": "ESR2", "observed": "enzyme activity", "action": "inhibitor", "tested at": "10 µM", "quantity": "inhibition", "value": "14%"}
{"SMILES": "COc1cc(Nc2ncc(F)c(Nc3ccc4c(n3)NC(=O)C(C)(C)O4)n2)cc(OC)c1OC", "target": "MAP2K4", "observed": "binding", "technique": "competition with immobilised ligand", "tested at": "10 µM", "quantity": "inhibition", "value": "85%"}
